Assay results taken from ChEMBL document CHEMBL5108074 (J Med Chem, 2022).
Converted amounts (≈) assume the structure as drawn.

Key:
Plasma kallikrein [1] = target: T1, Plasma kallikrein (Homo sapiens, UniProt P03952); assay: Inhibition of human plasma kallikrein using H-D-Pro-Phe-Arg-AFC as flurogenic substrate at 100 nM preincubated for 5 mins followed by substrate addition by fluorometer analysis relative to control; type: cell-free
In short: (§1)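 Crude library compounds (unpurified, dissolved in DMSO) were screened twice, once at each of the single concentrations. Human plasma kallikrein was preincubated with compound for 5 min, then H-D-Pro-Phe-Arg-AFC was added. Activity was followed as the kinetic rate of fluorogenic substrate cleavage, and percent inhibition was calculated relative to control.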

Plasma kallikrein [2] = target: T1, Plasma kallikrein; assay: Inhibition of human plasma kallikrein using H-D-Pro-Phe-Arg-AFC as flurogenic substrate at 1000 nM preincubated for 5 mins followed by substrate addition by fluorometer analysis relative to control; type: cell-free; in short: as §1
Plasma kallikrein [3] = target: T1, Plasma kallikrein; assay: Inhibition of human plasma kallikrein using H-D-Pro-Phe-Arg-AFC as flurogenic substrate preincubated for 5 mins followed by substrate addition by fluorometer analysis; type: cell-free
[4] = Metabolic stability in human liver microsomes assessed as intrinsic clearance per mg of protein measured upto 60 mins in presence of NADPH regenerating system by LC-MS/MS analysis; type: ADME, Microsome; settings: for microsomal intrinsic clearance: microsomes, 1 h
[5] = Kinetic solubility of the compound in aqueous assay buffer at pH 7.7
[6] = Kinetic solubility of the compound in 0.1N HCl
[7] = Apparent permeability of the compound across apical side to basolateral side in human Caco-2 cells incubated for 1 hr by LC-MS/MS analysis; settings: for Papp: caco-2, 1 h
[8] = Thermodynamic solubility of the compound in FaSSIF at 1 mg/ml at pH 6.5 measured after 4 hrs; type: physicochemical; settings: simulated gi fluid, pH 6.5, 4 h
In short: (§2)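 Compound (nominal 1 or 100 mg/mL as free base) added to biorelevant medium preheated to 37 °C: FaSSGF at pH 1.6 or FaSSIF at pH 6.5. Vortexed, then shaken 4 h at 37 °C (~500 rpm). Centrifuged at 15000g for 10 min at 37 °C. Supernatant diluted and quantified against calibration standards. Crystalline material used where stated.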

[9] = Thermodynamic solubility of the compound in FaSSGF at 1 mg/ml at pH 1.6 measured after 4 hrs; type: physicochemical; settings: FaSSGF, pH 1.6, read-out: Therm_solubility; in short: as §2
[10] = Clearance in Sprague-Dawley rat blood at 1 mg/kg, iv measured upto 24 hrs by LC-MS analysis; type: ADME, organism-based; settings: whole blood
In short: (§3)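 Male Sprague-Dawley rats, two per route, single dose. IV: 1 mg/kg given as 1 mL/kg of a nominal 1 mg/mL formulation in vehicle. PO: 10 mg/kg given as 5 mL/kg of a 2 mg/mL formulation. PK parameters from noncompartmental analysis. Clearance expressed relative to rat liver blood flow of 80 mL/min/kg.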

[11] = Clearance in Sprague-Dawley rat assessed as liver blood flow at 1 mg/kg, iv measured upto 24 hrs by LC-MS analysis; type: ADME, organism-based; settings: in vivo; in short: as §3
[12] = Half life in Sprague-Dawley rat at 10 mg/kg, po and 1 mg/kg, iv measured upto 24 hrs by LC-MS analysis; type: ADME, organism-based; settings: in vivo; in short: as §3
[13] = Oral bioavailability in Sprague-Dawley rat at 10 mg/kg measured upto 24 hrs by LC-MS analysis; type: ADME, organism-based; settings: in vivo; in short: as §3

T1 sequence (P03952 20-390 limits assumed): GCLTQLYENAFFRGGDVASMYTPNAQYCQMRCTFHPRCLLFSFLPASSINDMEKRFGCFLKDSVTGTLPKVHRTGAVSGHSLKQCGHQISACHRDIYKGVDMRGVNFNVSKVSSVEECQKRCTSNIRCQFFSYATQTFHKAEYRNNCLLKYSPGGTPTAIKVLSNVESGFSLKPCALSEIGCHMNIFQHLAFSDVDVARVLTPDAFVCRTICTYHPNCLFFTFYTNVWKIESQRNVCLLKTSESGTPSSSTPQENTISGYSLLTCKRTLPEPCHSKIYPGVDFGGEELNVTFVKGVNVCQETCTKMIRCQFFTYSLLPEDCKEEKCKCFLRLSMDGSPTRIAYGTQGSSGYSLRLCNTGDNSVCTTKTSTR
T1 sequence (P03952 391-638 limits assumed): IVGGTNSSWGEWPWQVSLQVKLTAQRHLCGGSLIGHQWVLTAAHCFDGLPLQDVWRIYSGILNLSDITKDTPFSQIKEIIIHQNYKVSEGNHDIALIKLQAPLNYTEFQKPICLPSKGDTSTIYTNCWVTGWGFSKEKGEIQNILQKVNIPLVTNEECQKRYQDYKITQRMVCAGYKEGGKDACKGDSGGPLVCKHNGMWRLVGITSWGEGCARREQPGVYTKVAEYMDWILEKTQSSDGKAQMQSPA

## COc1ccccc1CNC(=O)c1cnn(Cc2ccc(Cn3ccccc3=O)cc2)c1
Plasma kallikrein [1]
  inhibition: 11%
Plasma kallikrein [2]
  inhibition: 63%

## O=C(NCc1ccccc1Cl)c1cnn(Cc2ccc(Cn3ccccc3=O)cc2)c1
Plasma kallikrein [1]
  inhibition: 12%
Plasma kallikrein [2]
  inhibition: 67%

## COCc1nn(Cc2ccc(Cn3ccccc3=O)cc2)cc1C(=O)NCc1nccc(C)c1F
Plasma kallikrein [3]
  IC50: 140 nM

## Cc1cc(C(=O)NCc2ccc(CN)cc2)c(C)n1CCCCc1ccccc1
Plasma kallikrein [3]
  IC50: 920 nM

## CCOc1ccnc(CNC(=O)c2cn(Cc3ccc(Cn4ccccc4=O)cc3)nc2COC)c1F
[4]
  microsomal intrinsic clearance: 69 µL/min
Plasma kallikrein [3]
  IC50: 7.9 nM

## COCc1nn(Cc2ccc(Cn3ccccc3=O)cc2)cc1C(=O)NCc1ncc(C)c(OC)c1C
Plasma kallikrein [3]
  IC50: 37 nM

## COCc1nn(Cc2ccc(Cn3ccccc3=O)cc2)cc1C(=O)NCc1c(Cl)ccc(OC)c1F
[4]
  microsomal intrinsic clearance: 120 µL/min
[5]
  solubility kinetic: > 120 µg/mL
[6]
  solubility kinetic: > 120 µg/mL

## O=C(NCc1ccccc1)c1cnn(Cc2ccc(Cn3ccccc3=O)cc2)c1
Plasma kallikrein [1]
  inhibition: 0%
Plasma kallikrein [2]
  inhibition: 29%

## COc1ccc(F)c(CNC(=O)c2cn(Cc3ccc(Cn4ccccc4=O)cc3)nc2CN(C)C)c1F
[4]
  microsomal intrinsic clearance: 280 µL/min
Plasma kallikrein [3]
  IC50: 6.3 nM
[7]
  Papp: 14 10^-6 cm/s

## O=C(NCc1ccc(Cl)cc1)c1cnn(Cc2ccc(Cn3ccccc3=O)cc2)c1
Plasma kallikrein [1]
  inhibition: 13%
Plasma kallikrein [2]
  inhibition: 60%

## Cc1cc(C(=O)NCc2ccc(CN)cc2)c(C)n1Cc1ccccc1
Plasma kallikrein [3]
  IC50: 3700 nM

## Cc1cc(C(=O)NCc2ccc(CN)cc2)c(C)n1Cc1cc(-c2ccccc2)cs1
Plasma kallikrein [3]
  IC50: 570 nM

## Cc1cc(C(=O)NCc2ccc(CN)cc2)c(C)n1Cc1cccs1
Plasma kallikrein [3]
  IC50: 2700 nM

## COCc1nn(Cc2ccc(Cn3ccccc3=O)cc2)cc1C(=O)NCc1cnccc1C(F)(F)F
Plasma kallikrein [3]
  IC50: 460 nM

## Cc1ccc(CNC(=O)c2cnn(Cc3ccc(Cn4ccccc4=O)cc3)c2)cc1
Plasma kallikrein [1]
  inhibition: 36%
Plasma kallikrein [3]
  IC50: 88 nM
Plasma kallikrein [2]
  inhibition: 84%

## COCc1nn(Cc2ccc(Cn3ccccc3=O)cc2)cc1C(=O)NCc1ncc(Cl)cc1F
Plasma kallikrein [3]
  IC50: 160 nM

## COc1cccc(CNC(=O)c2cnn(Cc3ccc(Cn4ccccc4=O)cc3)c2)c1
Plasma kallikrein [1]
  inhibition: 35%
Plasma kallikrein [3]
  IC50: 90 nM
Plasma kallikrein [2]
  inhibition: 83%

## COc1ccc(F)c(CNC(=O)c2cnn(Cc3ccc(Cn4ccccc4=O)cc3)c2)c1F
[4]
  microsomal intrinsic clearance: 36 µL/min
Plasma kallikrein [3]
  IC50: 3 nM

## COCc1nn(Cc2ccc(Cn3ccccc3=O)cc2)cc1C(=O)NCc1nccc(OC(C)C)c1F
Plasma kallikrein [3]
  IC50: 2400 nM

## N=C(N)c1ccc(CNC(=O)c2cnn(Cc3ccccc3)c2)cc1
Plasma kallikrein [3]
  IC50: 62 nM

## Cc1cc(C(=O)NCc2ccc(CN)cc2)c(C)n1Cc1csc(-c2ccccc2)n1
Plasma kallikrein [3]
  IC50: 72 nM

## Cc1cc(C(=O)NCc2ccc(CN)cc2)c(C)n1CCCCCc1ccccc1
Plasma kallikrein [3]
  IC50: 3800 nM

## COCc1nn(Cc2ccc(Cn3ccccc3=O)cc2)cc1C(=O)NCc1nc(C)ccc1F
Plasma kallikrein [3]
  IC50: 900 nM

## COCc1nn(Cc2ccc(Cn3ccccc3=O)cc2)cc1C(=O)NCc1nccc(Cl)c1F
Plasma kallikrein [3]
  IC50: 93 nM

## CCc1cccc(CNC(=O)c2cn(Cc3ccc(Cn4ccccc4=O)cc3)nc2COC)c1F
[5]
  solubility kinetic: > 120 µg/mL
[6]
  solubility kinetic: 29 µg/mL (≈ 59.4 µM)

## Cc1cc(C(=O)NCc2ccc(C(=N)N)cc2)c(C)n1Cc1ccccc1
Plasma kallikrein [3]
  IC50: 5.5 nM

## COCc1nn(Cc2ccc(Cn3ccccc3=O)cc2)cc1C(=O)NCc1nccc(C)c1Cl
Plasma kallikrein [3]
  IC50: 300 nM

## O=C(NCc1c(F)cccc1F)c1cnn(Cc2ccc(Cn3ccccc3=O)cc2)c1
Plasma kallikrein [1]
  inhibition: 47%
Plasma kallikrein [3]
  IC50: 62 nM
Plasma kallikrein [2]
  inhibition: 88%

## Cc1cc(C(=O)NCc2ccc(CN)cc2)c(C)n1Cc1csc(-c2ccccc2)c1
Plasma kallikrein [3]
  IC50: 600 nM

## Cc1cc(C(=O)NCc2ccc(CN)cc2)c(C)n1Cc1csc(Cc2ccccc2)n1
Plasma kallikrein [3]
  IC50: 2700 nM

## Cc1cccc(CNC(=O)c2cnn(Cc3ccc(Cn4ccccc4=O)cc3)c2)c1
Plasma kallikrein [1]
  inhibition: 11%
Plasma kallikrein [2]
  inhibition: 57%

## COCc1nn(Cc2ccc(Cn3ccccc3=O)cc2)cc1C(=O)NCc1cc[nH]n1
Plasma kallikrein [3]
  IC50: 570 nM

## COCc1nn(Cc2ccc(Cn3ccccc3=O)cc2)cc1C(=O)NCc1ncc(Cl)cc1C#N
Plasma kallikrein [3]
  IC50: 250 nM

## Cc1cnn(Cc2ccc(Cn3cc(C(=O)NCc4ccc5c(N)nccc5c4)cn3)cc2)c1
[4]
  microsomal intrinsic clearance: 181 µL/min

## O=C(NCc1ccccc1F)c1cnn(Cc2ccc(Cn3ccccc3=O)cc2)c1
Plasma kallikrein [1]
  inhibition: 13%
Plasma kallikrein [2]
  inhibition: 59%

## COCc1nn(Cc2ccc(Cn3ccccc3=O)cc2)cc1C(=O)NCc1cc(OC)ccc1F
[5]
  solubility kinetic: > 120 µg/mL
[6]
  solubility kinetic: > 120 µg/mL

## Cc1cc(C(=O)NCc2ccc(CN)cc2)c(C)n1CCc1ccccc1
Plasma kallikrein [3]
  IC50: > 10000 nM

## COCc1nn(Cc2ccc(Cn3ccccc3=O)cc2)cc1C(=O)NCc1cc(C)[nH]n1
Plasma kallikrein [3]
  IC50: 220 nM

## Cc1cnn(Cc2ccc(Cn3c(C)cc(C(=O)NCc4ccc(CN)cc4)c3C)cc2)c1
Plasma kallikrein [3]
  IC50: 65 nM

## Cc1cc(C(=O)NCc2ccc(CN)cc2)c(C)n1Cc1cccc(-c2ccccc2)c1
Plasma kallikrein [3]
  IC50: 730 nM

## COCc1nn(Cc2ccc(Cn3ccccc3=O)cc2)cc1C(=O)NCc1cccc(O)c1F
[5]
  solubility kinetic: > 120 µg/mL
[6]
  solubility kinetic: > 120 µg/mL

## COCc1nn(Cc2ccc(Cn3ccccc3=O)cc2)cc1C(=O)NCc1nccc(OC)c1C
[8]
  Therm_solubility: 110 µg/mL
Plasma kallikrein [3]
  IC50: 4.1 nM
[9]
  solubility thermodynamic at 4 h: 970 µg/mL (≈ 1990 µM)
[10]
  clearance: 35 mL/min/kg
[11]
  LBF: 44%
[12]
  t1/2: 1 h
[13]
  F: 31%

## NCc1ccc(CNC(=O)c2cnn(Cc3csc(-c4ccccc4)n3)c2)cc1
Plasma kallikrein [3]
  IC50: 850 nM

## Cc1cc(C(=O)NCc2ccc(CN)cc2)c(C)n1CCCc1ccccc1
Plasma kallikrein [3]
  IC50: 4800 nM

## O=C(NCc1cccc(Cl)c1)c1cnn(Cc2ccc(Cn3ccccc3=O)cc2)c1
Plasma kallikrein [1]
  inhibition: 20%
Plasma kallikrein [2]
  inhibition: 74%

## Cc1cccc(C)c1CNC(=O)c1cnn(Cc2ccc(Cn3ccccc3=O)cc2)c1
Plasma kallikrein [1]
  inhibition: 53%
Plasma kallikrein [3]
  IC50: 68 nM
Plasma kallikrein [2]
  inhibition: 89%

## Cc1cc(C(=O)NCc2ccc(CN)cc2)c(C)n1Cc1coc(-c2ccccc2)n1
Plasma kallikrein [3]
  IC50: 480 nM

## COc1cccc(CNC(=O)c2cn(Cc3ccc(Cn4ccccc4=O)cc3)nc2C2CC2)c1F
[4]
  microsomal intrinsic clearance: 170 µL/min
[5]
  solubility kinetic: 58 µg/mL (≈ 119 µM)
[6]
  solubility kinetic: > 110 µg/mL

## Cc1cc(C(=O)NCc2ccc(CN)cc2)c(C)n1Cc1ccc(-c2ccccc2)cc1
Plasma kallikrein [3]
  IC50: 5600 nM

## O=C(NCc1c(F)cccc1Cl)c1cnn(Cc2ccc(Cn3ccccc3=O)cc2)c1
Plasma kallikrein [1]
  inhibition: 61%
Plasma kallikrein [3]
  IC50: 31 nM
Plasma kallikrein [2]
  inhibition: 92%

## O=C(NCc1c(Cl)cccc1Cl)c1cnn(Cc2ccc(Cn3ccccc3=O)cc2)c1
Plasma kallikrein [1]
  inhibition: 56%
Plasma kallikrein [3]
  IC50: 40 nM
Plasma kallikrein [2]
  inhibition: 94%

## COCc1nn(Cc2ccc(Cn3ccccc3=O)cc2)cc1C(=O)NCc1ncc(F)cc1F
Plasma kallikrein [3]
  IC50: 2220 nM

## COCc1nn(Cc2ccc(Cn3ccccc3=O)cc2)cc1C(=O)NCc1nc(OC)ccc1F
Plasma kallikrein [3]
  IC50: 900 nM

## Cc1cc(C(=O)NCc2ccc(CN)cc2)c(C)n1Cc1cccc(-c2cccnc2)n1
Plasma kallikrein [3]
  IC50: 580 nM

## O=C(NCc1c(F)cccc1C(F)(F)F)c1cnn(Cc2ccc(Cn3ccccc3=O)cc2)c1
Plasma kallikrein [1]
  inhibition: 83%
Plasma kallikrein [3]
  IC50: 7.8 nM
Plasma kallikrein [2]
  inhibition: 97%

## COc1ccc(CNC(=O)c2cnn(Cc3ccc(Cn4ccccc4=O)cc3)c2)cc1
Plasma kallikrein [1]
  inhibition: 17%
Plasma kallikrein [2]
  inhibition: 72%

## COc1ccnc(CNC(=O)c2cnn(Cc3ccc(Cn4ccccc4=O)cc3)c2)c1F
[4]
  microsomal intrinsic clearance: 2 µL/min
Plasma kallikrein [3]
  IC50: 5.1 nM

## Cc1ccccc1CNC(=O)c1cnn(Cc2ccc(Cn3ccccc3=O)cc2)c1
Plasma kallikrein [1]
  inhibition: 12%
Plasma kallikrein [2]
  inhibition: 62%

## COc1ccnc(CNC(=O)c2cn(Cc3ccc(Cn4ccccc4=O)cc3)nc2C2CC2)c1F
[4]
  microsomal intrinsic clearance: 49 µL/min
Plasma kallikrein [3]
  IC50: 4.4 nM

## COc1cccc(CNC(=O)c2cn(Cc3ccc(Cn4ccccc4=O)cc3)nc2N(C)C)c1F
[5]
  solubility kinetic: > 120 µg/mL
[6]
  solubility kinetic: > 120 µg/mL

## Cc1cc(C(=O)NCc2ccc(CN)cc2)c(C)n1Cc1csc(-c2cccnc2)c1
Plasma kallikrein [3]
  IC50: 440 nM

## Nc1cccc2cc(CNC(=O)c3cnn(Cc4ccc(Cn5ccccc5=O)cc4)c3)ccc12
[4]; liver microsomes, read-out: CLH
  microsomal CLint: 37 µL/min/mg
[7]; Caco-2
  Papp A→B at 1 h: 2 ×10⁻⁶ cm/s

## COCc1nn(Cc2ccc(Cn3ccccc3=O)cc2)cc1C(=O)NCc1sccc1Cl
Plasma kallikrein [3]
  IC50: 210 nM

## COCc1nn(Cc2ccc(Cn3ccccc3=O)cc2)cc1C(=O)NCc1cccc(OC)c1F
[4]
  microsomal intrinsic clearance: 45 µL/min
Plasma kallikrein [3]
  IC50: 17 nM
[5]
  solubility kinetic: > 120 µg/mL
[7]
  Papp: 25 10^-6 cm/s
[6]
  solubility kinetic: > 120 µg/mL
